Measured values from ChEMBL document CHEMBL1806459, “Discovery of N-(1-ethylpropyl)-[3-methoxy-5-(2-methoxy-4-trifluoromethoxyphenyl)-6-methyl-pyrazin-2-yl]amine 59 (NGD 98-2): an orally active corticotropin releasing factor-1 (CRF-1) receptor antagonist” (J Med Chem, 2011).
Converted amounts (≈) assume the structure as drawn. The source made the active and inactive calls. The rule behind the calls is not given here.

Target: T1, Corticotropin-releasing factor receptor 1 (Homo sapiens, UniProt P34998)
T1 sequence (P34998 whole entry): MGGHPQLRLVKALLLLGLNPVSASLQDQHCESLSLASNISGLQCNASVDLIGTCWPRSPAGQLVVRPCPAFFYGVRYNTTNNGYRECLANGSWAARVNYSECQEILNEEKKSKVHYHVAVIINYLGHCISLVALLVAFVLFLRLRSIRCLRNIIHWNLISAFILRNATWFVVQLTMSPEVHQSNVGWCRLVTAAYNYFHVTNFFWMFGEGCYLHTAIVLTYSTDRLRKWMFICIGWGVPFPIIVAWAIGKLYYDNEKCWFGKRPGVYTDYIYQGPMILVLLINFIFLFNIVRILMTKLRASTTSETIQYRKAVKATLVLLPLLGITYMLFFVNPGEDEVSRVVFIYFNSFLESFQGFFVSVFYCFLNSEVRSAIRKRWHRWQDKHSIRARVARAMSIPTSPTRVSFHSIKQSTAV
Assay: Antagonist activity at human CRF-1 receptor
Type: functional
Details: not given
For `CCCC(CCC)N1CCn2nc(-c3ccc(Cl)cc3Cl)c3nc(C)cc1c32`, the Ki was 4 nM.
For `CCCN(CCC)c1c(C)ncc2c(-c3ccc(Cl)cc3Cl)cccc12`, the Ki was 103 nM.
Work on `COCC(COC)Nc1nc(C)nc2c(-c3ccc(Cl)cc3Cl)c(C)nn12` yielded a Ki of 2 nM.

System: Rattus norvegicus
Assay: Decrease in restrained-stress induced ATCH release in plasma of Sprague-Dawley rat at 3 mg/kg, po pretreated with compound for 1 hr by radioimmunoassay
Type: functional, organism-based
Parameters: dose 3 mg/kg
Details: not given
Summary of the method: (§1)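 Rats were dosed orally 1 h before a 10 min period of physical restraint, across a 1–30 mg/kg range. The read-out was plasma ACTH, compared against vehicle-treated stressed and unstressed rats.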
With `CCCN(CCC)c1cc(C)nc2c(-c3cnc(N(C)C)cc3C)c(C)nn12` the Activity was “Active”.

System: Rattus norvegicus
Assay: Ex vivo CRF-1 receptor occupancy in po dosed rat cortical homogenate assessed as inhibition of [I125]-sauvagine binding pretreated for 3 hrs
Type: functional, organism-based
Details: not given
Summary of the method: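 Rats dosed orally at 1, 3 and 10 mg/kg; cortex taken at 3 h for ex vivo binding. Specific [125I]-sauvagine binding compared with vehicle-treated rats to give ex vivo ID50.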
In the case of `CCCN(CCC)c1cc(C)nc2c(-c3cnc(N(C)C)cc3C)c(C)nn12`, the IC50 is reported as 0.074 µg/mL (≈ 0.194 µM).

Same assay, conditions: po, read-out: ID50 (the source's name)
In the case of `CCCN(CCC)c1cc(C)nc2c(-c3cnc(N(C)C)cc3C)c(C)nn12`, the ED50 is reported as 7.2 mg/kg.

System: not listed separately
Assay: Half life in rat microsomes
Type: ADME, Microsome
Details: not given
Summary of the method: (§2)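 Stability in human or rat liver microsomes; half-life (T1/2, min) of compound turnover reported.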
`CCOc1nc(-c2ccc(Cl)cc2Cl)c(CC)nc1NC(CC)CC` showed a half-life of 74 min.
In the case of `CCc1cc(OC)ccc1-c1nc(OC)c(NC(CC)CC)nc1CC`, the half-life is reported as 120 min.
Compound `CCc1nc(-c2ccc(Cl)cc2Cl)c(CC)nc1NC(COC)COC` has a half-life of 2.5 min.
`CCc1nc(-c2ccc(OC(C)C)cc2OC)c(CC)nc1NC(CC)CC` showed a half-life of less than 1 min.
`CCc1nc(NC(CC)CC)c(OC)nc1-c1ccc(C(F)(F)F)cc1OC` showed a half-life of 23 min.
`CCc1nc(-c2ccc(Cl)cc2Cl)c(CC)nc1SC(C)CC` (stereo not drawn) gave a half-life of 4.1 min.
`CCC(CC)Nc1nc(C)c(-c2ccc(OC(F)F)cc2Cl)nc1OC` gave a half-life of 48 min.
`CCc1nc(-c2ccc(OC(F)(F)F)cc2OC)c(OC)nc1NC(CC)CC` gave a half-life of 36 min.
In the case of `CCc1nc(-c2ccc(OC)cc2OC(F)(F)F)c(CC)nc1NC(CC)CC`, the half-life is reported as 4.1 min.
With `CCc1nc(NC(CC)CC)c(OC)nc1-c1ccc(OC)cc1C(F)(F)F` the half-life was 120 min.
For `CCC(CC)Nc1nc(OC)c(-c2ccc(Cl)cc2Cl)nc1C`, the half-life was 17 min.
`CCc1nc(-c2ccc(OC(F)(F)F)cc2OC)c(CC)nc1NC(CC)CC` showed a half-life of 2.5 min.
Compound `CCc1nc(NC(CC)CC)c(F)nc1-c1ccc(Cl)cc1Cl` has a half-life of 21 min.
In the case of `CCc1nc(-c2ccc(OC)nc2OC)c(CC)nc1NC(CC)CC`, the half-life is reported as 2.5 min.
Compound `CCc1nc(-c2ccc(OC)cc2OC)c(CC)nc1NC(CC)CC` has a half-life of 2.5 min.
With `CCc1nc(-c2ccc(C)cc2OC)c(CC)nc1NC(CC)CC` the half-life was less than 1 min.
`CCCN(CC1CC1)c1nc(CC)c(-c2ccc(Cl)cc2Cl)nc1CC` gave a half-life of 4.2 min.
With `CCc1nc(-c2ccc(Cl)cc2Cl)c(CC)nc1OC(CC)CC` the half-life was 2.5 min.
In the case of `CCc1nc(N(CC2CC2)CC2CC2)c(CC)nc1-c1ccc(Cl)cc1Cl`, the half-life is reported as less than 1 min.
`CCCCc1nc(-c2ccc(Cl)cc2Cl)c(CC)nc1NC(CC)CC` showed a half-life of 4.2 min.
`CCc1nc(NC(CC)CC)c(OC)nc1-c1ccc(OC(F)F)cc1Cl` gave a half-life of 47 min.

System: Rattus norvegicus
Assay: Decrease in restrained-stress induced ATCH release in plasma of Sprague-Dawley rat at 10 mg/kg, po pretreated with compound for 1 hr by radioimmunoassay
Type: functional, organism-based
Parameters: dose 10 mg/kg
Details: not given
Summary of the method: as §1
With `CCCN(CCC)c1cc(C)nc2c(-c3cnc(N(C)C)cc3C)c(C)nn12` the Activity was “Active”.

Target: T1, Corticotropin-releasing factor receptor 1
Assay: Displacement of [125I]-sauvagine from human CRF-1 receptor expressed in human IMR-32 cells after 2 hrs by scintillation counting
Type: cell-based
Details: not given
Summary of the method: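 Competition binding against 125I-sauvagine on membrane preparations from IMR-32 human neuroblastoma cells, which express CRF-1 endogenously. Modified from a published method.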
For `CCOc1nc(-c2ccc(Cl)cc2Cl)c(CC)nc1NC(CC)CC`, the Ki was 151 nM.
`CCc1cc(OC)ccc1-c1nc(OC)c(NC(CC)CC)nc1CC` showed a Ki of 1.9 nM.
`CCc1nc(-c2ccc(Cl)cc2Cl)c(CC)nc1NC(COC)COC` gave a Ki of 224 nM.
Compound `CCc1nc(-c2ccc(OC(C)C)cc2OC)c(CC)nc1NC(CC)CC` has a Ki of 4.2 nM.
In the case of `CCc1nc(NC(CC)CC)c(OC)nc1-c1ccc(C(F)(F)F)cc1OC`, the Ki is reported as 4.4 nM.
In the case of `CCc1nc(-c2ccc(Cl)cc2Cl)c(CC)nc1SC(C)CC` (stereo not drawn), the Ki is reported as 401 nM.
In the case of `CCC(CC)Nc1nc(C)c(-c2ccc(OC(F)F)cc2Cl)nc1OC`, the Ki is reported as 4.6 nM.
`CCc1nc(-c2ccc(OC(F)(F)F)cc2OC)c(OC)nc1NC(CC)CC` gave a Ki of 6.1 nM.
`CCc1nc(-c2ccc(OC)cc2OC(F)(F)F)c(CC)nc1NC(CC)CC` showed a Ki of 4.1 nM.
Compound `CCc1nc(NC(CC)CC)c(OC)nc1-c1ccc(OC)cc1C(F)(F)F` has a Ki of 2.2 nM.
For `CCC(CC)Nc1nc(OC)c(-c2ccc(Cl)cc2Cl)nc1C`, the Ki was 14.4 nM.
With `CCc1nc(-c2ccc(OC(F)(F)F)cc2OC)c(CC)nc1NC(CC)CC` the Ki was 7.2 nM.
`CCc1nc(NC(CC)CC)c(F)nc1-c1ccc(Cl)cc1Cl` showed a Ki of 167 nM.
For `CCc1nc(-c2ccc(OC)nc2OC)c(CC)nc1NC(CC)CC`, the Ki was 11.6 nM.
`CCc1nc(-c2ccc(OC)cc2OC)c(CC)nc1NC(CC)CC` showed a Ki of 7.3 nM.
`CCc1nc(-c2ccc(C)cc2OC)c(CC)nc1NC(CC)CC` showed a Ki of 23.7 nM.
For `CCCN(CC1CC1)c1nc(CC)c(-c2ccc(Cl)cc2Cl)nc1CC`, the Ki was 19.2 nM.
In the case of `CCc1nc(-c2ccc(Cl)cc2Cl)c(CC)nc1OC(CC)CC`, the Ki is reported as 46 nM.
`CCc1nc(N(CC2CC2)CC2CC2)c(CC)nc1-c1ccc(Cl)cc1Cl` gave a Ki of 26 nM.
Compound `CCCCc1nc(-c2ccc(Cl)cc2Cl)c(CC)nc1NC(CC)CC` has a Ki of 3660 nM.
`CCc1nc(NC(CC)CC)c(OC)nc1-c1ccc(OC(F)F)cc1Cl` gave a Ki of 1.4 nM.

System: Rattus norvegicus
Assay: Antihyperlocomotion activity in Wistar rat assessed as decrease in CRF-induced hyperlocomotion at 10 mg/kg, po administered 1 hr before CRF challenge measured after 1 hr
Type: functional, organism-based
Parameters: dose 10 mg/kg
Details: not given
Summary of the method: (§3)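 Oral dosing in rats 1 h before an ICV CRF challenge of 0.3 μg, across a 1–30 mg/kg range. The read-out was locomotor movement time, compared against TPGS-vehicle rats given CRF and rats given vehicle without CRF.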
For `CCCN(CCC)c1cc(C)nc2c(-c3cnc(N(C)C)cc3C)c(C)nn12`, the Activity was “Active”.

System: not listed separately
Assay: Half life in human microsomes
Type: ADME, Microsome
Details: not given
Summary of the method: as §2
`CCOc1nc(-c2ccc(Cl)cc2Cl)c(CC)nc1NC(CC)CC` showed a half-life of 120 min.
With `CCc1cc(OC)ccc1-c1nc(OC)c(NC(CC)CC)nc1CC` the half-life was 120 min.
Compound `CCc1nc(-c2ccc(Cl)cc2Cl)c(CC)nc1NC(COC)COC` has a half-life of 9 min.
`CCc1nc(-c2ccc(OC(C)C)cc2OC)c(CC)nc1NC(CC)CC` gave a half-life of 11 min.
With `CCc1nc(NC(CC)CC)c(OC)nc1-c1ccc(C(F)(F)F)cc1OC` the half-life was 73 min.
For `CCc1nc(-c2ccc(Cl)cc2Cl)c(CC)nc1SC(C)CC` (stereo not drawn), the half-life was 17 min.
Compound `CCC(CC)Nc1nc(C)c(-c2ccc(OC(F)F)cc2Cl)nc1OC` has a half-life of 120 min.
With `CCc1nc(-c2ccc(OC(F)(F)F)cc2OC)c(OC)nc1NC(CC)CC` the half-life was 52 min.
Work on `CCc1nc(-c2ccc(OC)cc2OC(F)(F)F)c(CC)nc1NC(CC)CC` yielded a half-life of 16 min.
Compound `CCc1nc(NC(CC)CC)c(OC)nc1-c1ccc(OC)cc1C(F)(F)F` has a half-life of 120 min.
Compound `CCC(CC)Nc1nc(OC)c(-c2ccc(Cl)cc2Cl)nc1C` has a half-life of 56 min.
In the case of `CCc1nc(-c2ccc(OC(F)(F)F)cc2OC)c(CC)nc1NC(CC)CC`, the half-life is reported as 13 min.
`CCc1nc(NC(CC)CC)c(F)nc1-c1ccc(Cl)cc1Cl` gave a half-life of 73 min.
`CCc1nc(-c2ccc(OC)nc2OC)c(CC)nc1NC(CC)CC` gave a half-life of 9 min.
`CCc1nc(-c2ccc(OC)cc2OC)c(CC)nc1NC(CC)CC` gave a half-life of 8 min.
Work on `CCc1nc(-c2ccc(C)cc2OC)c(CC)nc1NC(CC)CC` yielded a half-life of 11 min.
For `CCCN(CC1CC1)c1nc(CC)c(-c2ccc(Cl)cc2Cl)nc1CC`, the half-life was 12 min.
Work on `CCc1nc(-c2ccc(Cl)cc2Cl)c(CC)nc1OC(CC)CC` yielded a half-life of 10 min.
In the case of `CCc1nc(N(CC2CC2)CC2CC2)c(CC)nc1-c1ccc(Cl)cc1Cl`, the half-life is reported as 8 min.
`CCCCc1nc(-c2ccc(Cl)cc2Cl)c(CC)nc1NC(CC)CC` gave a half-life of 22 min.
With `CCc1nc(NC(CC)CC)c(OC)nc1-c1ccc(OC(F)F)cc1Cl` the half-life was 120 min.

Target: Corticotropin-releasing factor receptor 1 (Rattus norvegicus, UniProt P35353)
Sequence (P35353 whole entry): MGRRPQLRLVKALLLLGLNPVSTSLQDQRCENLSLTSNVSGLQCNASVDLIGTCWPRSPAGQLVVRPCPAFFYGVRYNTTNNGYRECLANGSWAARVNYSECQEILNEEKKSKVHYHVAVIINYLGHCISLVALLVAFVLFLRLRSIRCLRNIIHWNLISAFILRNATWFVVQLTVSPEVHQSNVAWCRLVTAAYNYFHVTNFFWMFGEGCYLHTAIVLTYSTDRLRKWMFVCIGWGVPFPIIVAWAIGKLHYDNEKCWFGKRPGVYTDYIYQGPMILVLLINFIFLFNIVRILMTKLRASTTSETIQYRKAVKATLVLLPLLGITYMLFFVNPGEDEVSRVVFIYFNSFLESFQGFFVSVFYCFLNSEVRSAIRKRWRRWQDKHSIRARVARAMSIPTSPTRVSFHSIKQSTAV
Assay: Displacement of [125I]-sauvagine from rat CRF-1 receptor expressed in rat cortical membrane after 2 hrs by scintillation counting
Type: cell membranes
Details: not given
Summary of the method: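 Displacement of [125I]-sauvagine binding from rat cortical membrane homogenate with increasing compound concentrations; Ki derived.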
Work on `CCCN(CCC)c1cc(C)nc2c(-c3cnc(N(C)C)cc3C)c(C)nn12` yielded a Ki of 3.8 nM.

System: Rattus norvegicus
Assay: Antihyperlocomotion activity in Wistar rat assessed as decrease in CRF-induced hyperlocomotion at 3 mg/kg, po administered 1 hr before CRF challenge measured after 1 hr
Type: functional, organism-based
Parameters: dose 3 mg/kg
Details: not given
Summary of the method: as §3
In the case of `CCCN(CCC)c1cc(C)nc2c(-c3cnc(N(C)C)cc3C)c(C)nn12`, the Activity is reported as “Active”.
